Values after ≈ are worked out from the molar mass of the structure shown.

What is called MIC is the lowest concentration that inhibits growth of the organism. Read a high MIC as a less susceptible organism.

For experiment [1], the system named is Entamoeba histolytica. The experiment in a line: Antiprotozoal activity measured as the conc for >95% inhibition of Entamoeba histolytica,. The class given is functional, organism-based. Put shortly:
(§1)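 Protozoa grown 48 h (T. vaginalis in TYM 721, T. foetus in TYM 359, E. histolytica J 190 in modified Boeck Drbohlav medium, 37 °C) and pooled; 0.6 × 10^6 organisms into 10-mL tubes with drug 32 to 0.06 µg/mL, 48 h; inhibition scored microscopically against untreated controls as 100, >95, 95-25 or <25%.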

For experiment [2], the system named is Candida albicans. Briefly: Antifungal activity against Candida albicans, activity expressed as minimum inhibitory concentration (ug/mL). The class given is functional. Put shortly:
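Tube dilution in Sabouraud's dextrose broth (ca. 3 mL/tube) at 37 °C; inoculum from 24-h yeast culture, 1:1000 in saline. Drug dissolved in Me2SO-EtOH (1:9), stock 3.2 mg/mL; twofold serial dilutions 32 to 0.06 µg/mL. Read after 48 h; MIC = lowest concentration with no visible growth.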

The test system of experiment [3] is Entamoeba histolytica. The experiment in a line: Antiprotozoal activity measured as the conc for 100% inhibition of Entamoeba histolytica,. In kind it is functional, organism-based. Put shortly:
as §1

Experiment [4] concerns Saccharomyces cerevisiae. Briefly: Antifungal activity against Saccharomyces cerevisiae, activity expressed as minimum inhibitory concentration (ug/mL). In kind it is functional.
For experiment [5], the system named is Entamoeba histolytica. The experiment in a line: Antiprotozoal activity measured as the conc for 95-[…]% inhibition of Entamoeba histolytica. In kind it is functional, organism-based.
Experiment [6] deals with Trichomonas vaginalis. The experiment in a line: Antiprotozoal activity measured as the conc for 95-[…]% inhibition of Trichomonas vaginalis. The class given is functional, organism-based.
Experiment [7] relates to Trichophyton benhamiae. The experiment in a line: Antifungal activity against Trichophyton mentagrophytes, activity expressed as minimum inhibitory concentration (ug/mL). The class given is functional, Arthroderma benhamiae.
The test system of experiment [8] is Epidermophyton floccosum. Briefly: Antifungal activity against Epidermophyton floccosum, activity expressed as minimum inhibitory concentration (ug/mL). In kind it is functional.
Experiment [9] deals with Trichomonas vaginalis. Briefly: Antiprotozoal activity measured as the conc for <[…]% inhibition of Trichomonas vaginalis. The class given is functional, organism-based.
For experiment [10], the system named is Trichomonas vaginalis. The experiment in a line: Antiprotozoal activity measured as the conc for 100% inhibition of Trichomonas vaginalis. The class given is functional, organism-based. Summed up: as §1
The subject of experiment [11] is Entamoeba histolytica. The experiment in a line: Antiprotozoal activity measured as the conc for <[…]% inhibition of Entamoeba histolytica,. The class given is functional, organism-based.
In experiment [12] the test system is Saccharomyces cerevisiae. Briefly: Antifungal activity against Saccharomyces cerevisiae, activity expressed as minimum inhibitory concentration ([…]). The class given is functional.
For experiment [13], the system named is Bacteroides fragilis. The experiment in a line: Antibacterial activity against Bacteroides fragilis, activity expressed as […] inhibitory zone (mm, diameter). The class given is functional. Put shortly:
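Agar diffusion vs B. fragilis grown in thioglycolate broth: 0.05 mg drug per paper disk (stock 1 mg/mL, Me2SO-EtOH 1:9), brain-heart infusion agar seeded with 48-h culture at 1:100, anaerobic 37 °C, 24 h; zone diameter in mm.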

In experiment [14] the test system is Trichomonas vaginalis. The experiment in a line: Antiprotozoal activity measured as the conc for<[…]% inhibition of Trichomonas vaginalis. In kind it is functional, organism-based.
In experiment [15] the test system is Actinomyces israelii. Briefly: Antibacterial activity against Actinomyces israelii, activity expressed as inhibitory zone (mm, diameter). In kind it is functional. Put shortly:
(§2)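 Agar diffusion: disks loaded with 0.05 mg drug (stock 1 mg/mL in Me2SO-EtOH 1:9) on brain-heart infusion agar seeded 1:100 with 48-h anaerobe culture grown in thioglycolate broth; incubated anaerobically at 37 °C for 24 h; zone diameter measured in mm.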

The subject of experiment [16] is Cutibacterium acnes. Briefly: Antibacterial activity against Propionibacterium acnes, activity expressed as inhibitory zone (mm, diameter); QA is questionable activity. In kind it is functional, organism-based. Put shortly: as §2
Experiment [17] relates to Candida albicans. The experiment in a line: Antifungal activity against Candida albicans, activity expressed as […] inhibitory zone (mm, diameter). In kind it is functional. Put shortly:
(§3)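 Yeast grown in Sabouraud's dextrose broth, 24-h culture seeded 1:100 into agar; paper disks carrying 0.05 mg drug (from 1 mg/mL stock in Me2SO-EtOH 1:9); 37 °C, read after 48 h as zone diameter (mm).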

In experiment [18] the test system is Epidermophyton floccosum. Briefly: Antifungal activity against Epidermophyton floccosum, activity expressed as inhibitory zone (mm, diameter). In kind it is functional. Summed up: (§4)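 Dermatophytes grown in Sabouraud's dextrose broth, 4-5 day cultures seeded 1:100 into agar; disks with 0.05 mg drug (1 mg/mL stock, Me2SO-EtOH 1:9); grown and tested at 28 °C, zone diameter (mm) read after 48 h.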

Experiment [19] has as its system Clostridium novyi. The experiment in a line: Antibacterial activity against Clostridium novyi, activity expressed as inhibitory zone (mm, diameter). The class given is functional. Put shortly: as §2
Experiment [20] has as its system Tritrichomonas suis. The experiment in a line: Antiprotozoal activity measured as the conc for < […]% inhibition of Trichomonas foetus. In kind it is functional, organism-based.
Experiment [21] relates to Epidermophyton floccosum. The experiment in a line: Antifungal activity against Epidermophyton floccosum, activity expressed as minimum inhibitory concentration ([…]). The class given is functional.
Experiment [22] relates to Candida albicans. Briefly: Antifungal activity against Candida albicans, activity expressed as minimum inhibitory concentration ([…]). The class given is functional.
The subject of experiment [23] is Saccharomyces cerevisiae. The experiment in a line: Antifungal activity against Saccharomyces cerevisiae, activity expressed as inhibitory zone (mm, diameter). In kind it is functional. Put shortly: as §3
Experiment [24] relates to Streptococcus pyogenes. Briefly: Antibacterial activity against Streptococcus pyogenes C, activity expressed as inhibitory zone (mm, diameter). In kind it is functional. Summed up:
as §2

Experiment [25] has as its system Trichophyton benhamiae. The experiment in a line: Antifungal activity against Trichophyton mentagrophytes, activity expressed as inhibitory zone (mm, diameter). The class given is functional, Arthroderma benhamiae. Summed up:
as §4

The test system of experiment [26] is Trichophyton benhamiae. The experiment in a line: Antifungal activity against Trichophyton mentagrophytes, activity expressed as minimum inhibitory concentration ([…]). The class given is functional, Arthroderma benhamiae.
For experiment [27], the system named is Entamoeba histolytica. Briefly: Antiprotozoal activity measured as the conc for >95% inhibition of Entamoeba histolytica. In kind it is functional, organism-based. Summed up: (§5)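 E. histolytica (J 190) grown 48 h at 37 °C in modified Boeck Drbohlav medium, pooled; 0.6 × 10^6 organisms inoculated into 10 mL medium with drug at 32 to 0.06 µg/mL, incubated 48 h.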

Experiment [28] deals with Tritrichomonas suis. Briefly: Antiprotozoal activity measured as the conc for 100% inhibition of Trichomonas foetus. The class given is functional, organism-based. Put shortly:
as §1

Experiment [29] concerns Tritrichomonas suis. Briefly: Antiprotozoal activity measured as the conc for 95-[…]% inhibition of Trichomonas foetus. In kind it is functional, organism-based.
For experiment [30], the system named is Candida albicans. Briefly: Antifungal activity against Candida albicans, activity expressed as […] inhibitory zone (mm, diameter); QA is questionable activity. The class given is functional, organism-based. Put shortly:
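Agar diffusion on Sabouraud's dextrose agar seeded with 24-h yeast culture at 1:100 in agar; paper disks loaded with 0.05 mg drug (stock 1 mg/mL in Me2SO-EtOH 1:9). Incubated at 37 °C for 48 h; inhibition zone diameter measured in mm.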

The subject of experiment [31] is Tritrichomonas suis. The experiment in a line: Antiprotozoal activity measured as the conc for <[…]% inhibition of Trichomonas foetus. In kind it is functional, organism-based.
Experiment [32] has as its system Trichomonas vaginalis. The experiment in a line: Antiprotozoal activity measured as the conc for >95% inhibition of Trichomonas vaginalis. In kind it is functional, organism-based. Summed up: as §1
Experiment [33] has as its system Tritrichomonas suis. Briefly: Antiprotozoal activity measured as the conc for >95% inhibition of Trichomonas foetus. In kind it is functional, organism-based. Summed up: as §1
In experiment [34] the test system is Entamoeba histolytica. The experiment in a line: Antiprotozoal activity measured as the conc for 100% inhibition of Entamoeba histolytica. The class given is functional, organism-based. Summed up:
as §5

With `Clc1ccccc1C(c1ccccc1)(c1ccccc1)n1ccnc1` [CLOTRIMAZOLE], the Concentration was 16 µg/mL in experiment [1]; 32 µg/mL in experiment [3]; 8 µg/mL in experiment [5]; 8 µg/mL in experiment [6]; 4 µg/mL in experiment [9]; 32 µg/mL in experiment [10]. This compound gave a Concentration in [11] of 4 µg/mL. The MIC was 4 µg/mL (≈ 11.6 µM) in [2], 0.06 µg/mL (≈ 0.174 µM) in experiment [4], 0.06 µg/mL (≈ 0.174 µM) in experiment [7] and 0.06 µg/mL (≈ 0.174 µM) in [8].
Consider `COc1ccccc1C[C@H]1NC[C@H](O)[C@H]1OC(C)=O`, for which the MIC in [12], in experiment [21], in experiment [22] and in experiment [26] was above 32 µg/mL each time. For the same compound, the Inhibitory zone in experiment [13] is 0 mm; in [15], 0 mm; in [16], “Questionable activity”; in [17], 0 mm; in [18], 0 mm; in experiment [19] it was 13 mm. Also, the Inhibitory zone in experiment [23], in experiment [24] and in experiment [25] was 0 mm each time. Moreover, the Concentration in experiment [14], in experiment [20] and in experiment [9] was 32 µg/mL each time.
Take `COc1ccc(C[C@H]2NC[C@H](O)[C@H]2OC(C)=O)cc1`: the Concentration in experiment [27] was determined as 1 µg/mL; in experiment [28], 4 µg/mL; in experiment [29] it was 0.5 µg/mL; in experiment [31], 0.25 µg/mL; in [32], 0.5 µg/mL; in [6], 0.25 µg/mL. Further, the Concentration came out at 1 µg/mL in experiment [33], 2 µg/mL in experiment [10] and 2 µg/mL in experiment [34]. Further, in experiment [30], the Inhibitory zone entry was “Questionable activity”.

(Values after ChEMBL document CHEMBL1122441, “Structure-activity relationships of synthetic antibiotic analogues of anisomycin” (1983).)
